{"data": "Results of several laboratories", "MTNR1A": "Melatonin receptor type 1A (MTNR1A, Homo sapiens, UniProt P48039)", "note": "Each line is one published result; the experiments were not run side by side."}
{"SMILES": "CCN(CC)CCCC[C@H](NC(=O)[C@H](CC(C)C)NC(=O)[C@H](C)NC(=O)[C@H](Cc1ccccc1)NC(=O)c1ccc(C(C)(C)C)cc1)C(=O)N[C@@H](CO)C(=O)OC", "target": "B2 bradykinin receptor (BDKRB2, Homo sapiens, UniProt P30411)", "assay": "ligand displacement, radioligand", "conditions": "10 µM", "quantity": "remaining binding", "value": "107%"}
{"SMILES": "COc1ccc2[nH]cc(CCNC(=O)CI)c2c1", "target": "MTNR1A", "assay": "GTPγS binding, agonist, radiometric", "conditions": "cell membranes", "quantity": "Emax", "value": "83%"}
{"SMILES": "C#Cc1n[nH]c2c(-c3cn([C@@H](C)c4ccccn4)c(=O)[nH]c3=O)cc(F)cc12", "target": "Rho-associated protein kinase 2 (ROCK2, Homo sapiens, UniProt O75116)", "assay": "enzyme activity, inhibitor", "conditions": "0.1 µM", "quantity": "inhibition", "value": "1.2%"}
{"SMILES": "COc1ccc2cccc(C(CO)CNC(=O)CF)c2c1 (stereo not drawn)", "target": "MTNR1A", "assay": "GTPγS binding, agonist, radiometric", "conditions": "cell membranes", "quantity": "Emax", "value": "47%"}
{"SMILES": "Cc1nn(C)cc1-c1nc2c(N3CCN(Cc4ccc(Cl)cc4)CC3)c(Cl)cnc2[nH]1", "target": "Receptor-type tyrosine-protein kinase FLT3 (FLT3, Homo sapiens, UniProt P36888)", "assay": "binding, competition with immobilised ligand", "conditions": "1 µM", "quantity": "remaining binding", "value": "0.4%"}
{"SMILES": "COc1ncccc1-c1cnn2ccc(N3CCN(C(=O)OC(C)C)CC3)nc12", "target": "Serine/threonine-protein kinase ULK3 (ULK3, Homo sapiens, UniProt Q6PHR2)", "assay": "binding, competition with immobilised ligand", "conditions": "1 µM", "quantity": "remaining binding", "value": "54%"}
{"SMILES": "CN[C@@]1(c2ccccc2Cl)CCCCC1=O", "target": "Fatty-acid amide hydrolase 1 (FAAH, Homo sapiens, UniProt O00519)", "assay": "enzyme activity, inhibitor", "conditions": "30 µM", "quantity": "inhibition", "value": "11%"}
{"SMILES": "CCC(N)Cc1cc(OC)c(COC)cc1OC (stereo not drawn)", "target": "5-hydroxytryptamine receptor 2C (HTR2C, Homo sapiens, UniProt P28335)", "assay": "G protein activation, agonist, BRET", "quantity": "Emax", "value": "82%"}
{"SMILES": "Nc1ncc(-c2nc(N3CCOCC3)nc(N3CCOCC3)n2)c(C(F)F)n1", "target": "Serine/threonine-protein kinase DCLK3 (DCLK3, Homo sapiens, UniProt Q9C098)", "assay": "binding, competition with immobilised ligand", "conditions": "10 µM", "quantity": "remaining binding", "value": "73%"}
